# Measurements from ChEMBL document CHEMBL1122443, “Synthesis and antitumor evaluation of selected 5,6-disubstituted 1(2)H-indazole-4,7-diones” (1983).
# Active and inactive are the calls of the source. No cut-off for these calls is given here.
# Assays:
# Mus musculus [1] = test: Average days survived for treated / average days survived for control at 25 (mg/kg); 17.6/9.5; type: functional
# Mus musculus [2] = test: Anti tumor activity in mice bearing lymphocytic leukemia P-388 at 25 mg/kg; type: functional
# Method in brief: (§1)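 Male BDF1 mice (20–23 g) were inoculated ip with 1 × 10⁶ P-388 leukemia cells on day 0. Compound was given ip once daily on days 1–14 in 0.05% Tween 80 vehicle, with a vehicle control group and 5-fluorouracil as positive control. Activity was scored as % T/C, average days survived treated/control, with >125% taken as significant.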
# Mus musculus [3] = test: Antitumor activity in CF1 mice bearing Ehrlich ascites carcinoma measured as ascites volume at 3 mg/kg; type: functional
# Method in brief: (§2)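 Male CF1 mice (22–25 g) received 2 × 10⁶ Ehrlich carcinoma cells ip on day 0. Dosing was ip daily on days 1–8, with sacrifice on day 9. Ascites fluid volume per mouse and ascrit (packed cell volume) were measured for each group. Vehicle was 0.05% Tween 80, or 5% absolute EtOH in 0.05% Tween 80, used for both compound and control. 6-Mercaptopurine was the positive control.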
# Mus musculus [4] = test: Antitumor activity in 6 CF1 mice bearing Ehrlich ascites carcinoma measured as survivors on day 9 at 3 mg/kg; 6/6; type: functional
# Mus musculus [5] = test: (§3) Antitumor activity in CF1 mice bearing Ehrlich ascites carcinoma measured as percent ascrit packed cell volume at 3 mg/kg; type: functional; method in brief: as §2
# Mus musculus [6] = test: Antitumor activity in 6 CF1 mice bearing Ehrlich ascites carcinoma measured as survivors on day 9 at 5 mg/kg; 6/6; type: functional
# Mus musculus [7] = test: Antitumor activity in CF1 mice bearing Ehrlich ascites carcinoma measured as percentage inhibition at 5 mg/kg; type: functional
# Method in brief: (§4)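 Ehrlich ascites model in male CF1 mice (22–25 g): 2 × 10⁶ cells ip on day 0, ip dosing days 1–8, kill on day 9. Percent inhibition = 100 − [(treated volume × treated ascrit)/(control volume × control ascrit)]. Greater than 80% was taken as significant. Vehicle was 0.05% Tween 80, alone or with 5% absolute EtOH. 6-Mercaptopurine was the positive control.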
# Mus musculus [8] = test: Antitumor activity in CF1 mice bearing Ehrlich ascites carcinoma measured as percentage inhibition at 8 mg/kg; IA means inactive; type: functional, organism-based; parameters: dose 8 mg/kg; method in brief: as §4
# Mus musculus [9] = test: Antitumor activity in CF1 mice bearing Ehrlich ascites carcinoma measured as ascites volume at 5 mg/kg; type: functional; method in brief: as §2
# Mus musculus [10] = test: Antitumor activity in CF1 mice bearing Ehrlich ascites carcinoma measured as percent ascrit packed cell volume at 5 mg/kg; type: functional; method in brief: as §2
# Mus musculus [11] = test: Antitumor activity in CF1 mice bearing Ehrlich ascites carcinoma measured as percentage inhibition at 3 mg/kg; type: functional; method in brief: as §4
# Mus musculus [12] = test: Antitumor activity in CF1 mice bearing Ehrlich ascites carcinoma measured as ascites volume at 8 mg/kg; type: functional; method in brief: as §2
# Mus musculus [13] = test: Antitumor activity in 6 CF1 mice bearing Ehrlich ascites carcinoma measured as survivors on day 9 at 8 mg/kg; 6/6; type: functional
# Mus musculus [14] = test: Antitumor activity in CF1 mice bearing Ehrlich ascites carcinoma measured as percent ascrit packed cell volume at 8 mg/kg; type: functional; method in brief: as §2
# Mus musculus [15] = test: Antitumor activity in CF1 mice bearing Ehrlich ascites carcinoma measured as survivors on day 9 at 5 mg/kg; 5/5; type: functional
# Mus musculus [16] = test: Antitumor activity in CF1 mice bearing Ehrlich ascites carcinoma measured as percentage inhibition at 8 mg/kg; type: functional; method in brief: as §4
# Mus musculus [17] = test: as §3; type: functional; remark: listed apart in the source
# Method in brief: (§5)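 CF1 male mice (22–25 g) were inoculated ip with 2 × 10⁶ Ehrlich cells on day 0 and treated ip on days 1–8 in 0.05% Tween 80 or 5% EtOH/0.05% Tween 80 vehicle. On day 9 the mice were sacrificed, and the ascrit (packed cell volume) of the ascites fluid was determined.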
# Mus musculus [18] = test: Average days survived for treated / average days survived for control at 1 (mg/kg); 10/9.2; type: functional
# Mus musculus [19] = test: Antitumor activity in CF1 mice bearing Ehrlich ascites carcinoma measured as percentage inhibition at 3 mg/kg; IA=inactive; type: functional, organism-based; parameters: dose 3 mg/kg
# Method in brief: (§6)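 In the Ehrlich ascites model, male CF1 mice (22–25 g) received 2 × 10⁶ cells ip on day 0 and compound ip on days 1–8, with a vehicle of 0.05% Tween 80 ± 5% EtOH. Ascites volume and ascrit were taken on day 9. % inhibition = 100 − [(vol × ascrit, treated)/(vol × ascrit, control)], with >80% taken as significant.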
# Mus musculus [20] = test: Antitumor activity in CF1 mice bearing Ehrlich ascites carcinoma measured as survivors on day 9 at 8 mg/kg; 5/6; type: functional
# Mus musculus [21] = test: Anti tumor activity in mice bearing lymphocytic leukemia P-388 at 1 mg/kg; type: functional; method in brief: as §1
# Mus musculus [22] = test: Antitumor activity in CF1 mice bearing Ehrlich ascites carcinoma measured as survivors on day 9 at 3 mg/kg; 6/6; type: functional
# Mus musculus [23] = test: Antitumor activity in CF1 mice bearing Ehrlich ascites carcinoma measured as percent ascrit packed cell volume at 10 mg/kg; type: functional; method in brief: as §5
# Mus musculus [24] = test: Anti tumor activity in mice bearing lymphocytic leukemia P-388 at 30 mg/kg; type: functional; method in brief: as §1
# Mus musculus [25] = test: Average days survived for treated / average days survived for control at 10 (mg/kg); 6.4/9.2; type: functional
# Mus musculus [26] = test: Anti tumor activity in mice bearing lymphocytic leukemia P-388 at 5 mg/kg; type: functional; method in brief: as §1
# Mus musculus [27] = test: Average days survived for treated / average days survived for control at 30 (mg/kg); 3.0/9.2; type: functional
# Mus musculus [28] = test: Antitumor activity in CF1 mice bearing Ehrlich ascites carcinoma measured as survivors on day 9 at 1 mg/kg; 6/6; type: functional
# Mus musculus [29] = test: Average days survived for treated / average days survived for control at 20 (mg/kg); 4.8/9.2; type: functional
# Mus musculus [30] = test: Anti tumor activity in mice bearing lymphocytic leukemia P-388 at 20 mg/kg; type: functional
# Method in brief: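 Male BDF1 mice (20–23 g) inoculated ip with 1 × 10⁶ P-388 lymphocytic leukemia cells on day 0. Test agents were given ip once daily on days 1–14, with 0.05% Tween 80 as vehicle for treated and control groups. Read-out is %T/C, the mean days survived by treated over control. Values above 125% were counted as significant. 5-Fluorouracil was the positive control.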
# Mus musculus [31] = test: Antitumor activity in CF1 mice bearing Ehrlich ascites carcinoma measured as percent ascrit packed cell volume at 1 mg/kg; type: functional; method in brief: as §5
# Mus musculus [32] = test: Average days survived for treated / average days survived for control at 1 (mg/kg); 9.6/9.2; type: functional
# Mus musculus [33] = test: Anti tumor activity in mice bearing lymphocytic leukemia P-388 at 10 mg/kg; type: functional; method in brief: as §1
# Mus musculus [34] = test: Antitumor activity in CF1 mice bearing Ehrlich ascites carcinoma measured as percentage inhibition at 1 mg/kg; IA= inactive; type: functional, organism-based; parameters: dose 1 mg/kg; method in brief: as §6
# Mus musculus [35] = test: Antitumor activity in CF1 mice bearing Ehrlich ascites carcinoma measured as percentage inhibition at 10 mg/kg; IA= inactive; type: functional, organism-based; parameters: dose 10 mg/kg; method in brief: as §6
# Mus musculus [36] = test: Average days survived for treated / average days survived for control at 5 (mg/kg); 8.8/9.2; type: functional
# Mus musculus [37] = test: Antitumor activity in CF1 mice bearing Ehrlich ascites carcinoma measured as survivors on day 9 at 10 mg/kg; 5/6; type: functional
# Mus musculus [38] = test: Antitumor activity in CF1 mice bearing Ehrlich ascites carcinoma measured as ascites volume at 1 mg/kg; type: functional
# Method in brief: (§7)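 Ehrlich ascites cells (2 × 10⁶) were implanted ip in male CF1 mice (22–25 g) on day 0. Dosing was ip on days 1–8 in 0.05% Tween 80 or 5% EtOH/0.05% Tween 80, with vehicle controls. Mice were killed on day 9, and ascites fluid volume per mouse was measured.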
# Mus musculus [39] = test: Antitumor activity in CF1 mice bearing Ehrlich ascites carcinoma measured as survivors on day 9 at 5 mg/kg; 6/6; type: functional
# Mus musculus [40] = test: Antitumor activity in CF1 mice bearing Ehrlich ascites carcinoma measured as ascites volume at 10 mg/kg; type: functional; method in brief: as §7
# Mus musculus [41] = test: Antitumor activity in CF1 mice bearing Ehrlich ascites carcinoma measured as survivors on day 9 at 1 mg/kg; 5/6; type: functional
# Mus musculus [42] = test: Antitumor activity in CF1 mice bearing Ehrlich ascites carcinoma measured as percentage inhibition at 1 mg/kg; type: functional; method in brief: as §6
# Mus musculus [43] = test: Average days survived for treated / average days survived for control at 1 (mg/kg); 9.4/9.2; type: functional
Compound,ascites volume (Mus musculus [3]),inhibition in vivo at 5 mg/kg (Mus musculus [7]),ascites volume (Mus musculus [9]),packed cell volume (Mus musculus [10]),ascites volume (Mus musculus [12]),packed cell volume (Mus musculus [14]),Survivors (Mus musculus [15]),T/C (Mus musculus [21]),packed cell volume (Mus musculus [23]),packed cell volume (Mus musculus [31]),inhibition (Mus musculus [35]),Survivors (Mus musculus [37]),ascites volume (Mus musculus [38]),ascites volume (Mus musculus [40]),further results
O=c1[nH]cc(F)c(=O)[nH]1 [FLUOROURACIL],–,–,–,–,–,–,–,–,–,–,–,–,–,–,Average survival (days) (Mus musculus [1]): 17.6; T/C (Mus musculus [2]): 186%
Cn1ncc2c1C(=O)C(Cl)=C(N)C2=O,2 ml mouse-1,8.4%,1 ml mouse-1,35.4%,1.9 ml mouse-1,33.9%,–,–,–,–,–,–,–,–,Survivors (Mus musculus [4]): 6; packed cell volume (Mus musculus [5]): 44%; Survivors (Mus musculus [6]): 6; inhibition (Mus musculus [8]): inactive; inhibition in vivo at 3 mg/kg (Mus musculus [11]): 25.3%; Survivors (Mus musculus [13]): 6
CC(=O)NC1=C(N2CC2)C(=O)c2c(cnn2C)C1=O,3.2 ml mouse-1,78.3%,0.9 ml mouse-1,37.4%,1.2 ml mouse-1,38.6%,5,109%,–,–,–,–,–,–,inhibition in vivo at 8 mg/kg (Mus musculus [16]): 25.8%; packed cell volume (Mus musculus [17]): 41.4%; Average survival (days) (Mus musculus [18]): 10; inhibition (Mus musculus [19]): inactive; Survivors (Mus musculus [20]): 5; Survivors (Mus musculus [22]): 6
Cn1ncc2c1C(=O)C(Cl)=C(N1CC1)C2=O,–,5.8%,2.5 ml mouse-1,41.4%,–,–,–,107%,37.3%,35.2%,inactive,5,2 ml mouse-1,3.4 ml mouse-1,T/C (Mus musculus [24]): 33%; Average survival (days) (Mus musculus [25]): 6.4; T/C (Mus musculus [26]): 96%; Average survival (days) (Mus musculus [27]): 3; Survivors (Mus musculus [28]): 6; Average survival (days) (Mus musculus [29]): 4.8; T/C (Mus musculus [30]): 52%; Average survival (days) (Mus musculus [32]): 9.6; T/C (Mus musculus [33]): 70%; inhibition (Mus musculus [34]): inactive; Average survival (days) (Mus musculus [36]): 8.8; Survivors (Mus musculus [39]): 6
CCCSC1=C(N2CC2)C(=O)c2cnn(C)c2C1=O,–,78.5%,0.88 ml mouse-1,37.8%,–,–,5,102%,39.4%,37.2%,inactive,5,0.26 ml mouse-1,1.5 ml mouse-1,Survivors (Mus musculus [41]): 5; inhibition in vivo at 1 mg/kg (Mus musculus [42]): 74.1%; Average survival (days) (Mus musculus [43]): 9.4
